Calls of active or inactive are those of the source. The calls are words filed in the database; no cut-off is given here.
Tests used:
DU-145 [1] = assay: Inhibition of hypoxia-induced accumulation of HIF-1alpha in human DU145 cells at 10 to 30 uM after 24 hrs by Western blotting analysis; format: functional, cell-based
How it was run: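 DU145 cells at 40% confluence pre-incubated 12 h normoxic (5% CO2, 37 °C) or hypoxic (94% N2, 5% CO2, 1% O2). Then treated 24 h under the same condition. Cells rinsed in ice-cold PBS and lysed in Tris-HCl pH 7.5 buffer with EDTA, PMSF, NaF, vanadate, SDS and protease/phosphatase inhibitors. Lysates run on SDS-PAGE and blotted with anti-HIF-1α and anti-β-actin. ECL detection.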

DU-145 [2] = assay: Antiproliferative activity against human DU145 cells assessed as growth inhibition under hypoxic condition at 1 to 30 uM after 24 hrs by MTT assay; format: functional, cell-based
DU-145 [3] = assay: Inhibition of hypoxia-induced of VEGF production in human DU145 cells at 10 to 30 uM after 24 hrs by Western blotting analysis; format: functional, cell-based
How it was run: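 DU145 cells at 40% confluence pre-incubated 12 h normoxic or hypoxic (1% O2), then treated 24 h. Medium incubated 12 h at 4 °C with anti-VEGF antibody, then with protein G agarose for 2 h at 4 °C. Beads washed 4 times in lysis buffer and boiled 5 min in SDS sample buffer. Run on SDS-PAGE, Western blotted, ECL detection.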

DU-145 [4] = assay: Antiproliferative activity against human DU145 cells assessed as growth inhibition under hypoxic condition after 24 hrs by MTT assay; format: functional, cell-based
How it was run: (§1)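 DU145 cells in RPMI 1640 with 10% heat-inactivated FBS, seeded at 1×10^4 cells/well, settled 4 h at 37 °C in 5% CO2. Then held 12 h either normoxic or hypoxic (94% N2, 5% CO2, 1% O2). Compound added and incubated a further 24 h under the same condition. Read by MTT; inhibition expressed as % of parallel negative controls. Mean ± SD of 3 experiments in triplicate.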

DU-145 [5] = assay: Antiproliferative activity against human DU145 cells assessed as growth inhibition under normoxic condition at 30 uM after 24 hrs by MTT assay; format: functional, cell-based; how it was run: as §1
DU-145 [6] = assay: Antiproliferative activity against human DU145 cells assessed as growth inhibition under hypoxic condition at 30 uM after 24 hrs by MTT assay; format: functional, cell-based; how it was run: as §1
DU-145 [7] = assay: Antiproliferative activity against human DU145 cells assessed as maximal growth inhibition under hypoxic condition at 10 uM after 24 hrs by MTT assay; format: functional; settings: DU-145, 24 h; how it was run: as §1

## CC1=CCC[C@H]2[C@@H](C)[C@@](C)(CC3=C(O)C(=O)C=C(N)C3=O)CC[C@]12C
DU-145 [1]
  inhibition: inactive
DU-145 [2]
  inhibition: inactive
DU-145 [3]
  inhibition: inactive

## COC1=CC(=O)C(O)=C(C[C@@]2(C)CC[C@]3(C)C(C)=CCC[C@H]3[C@H]2C)C1=O
DU-145 [2]
  inhibition: inactive

## C=C1CCC[C@H]2[C@](C)(Cc3cc(C(=O)OC)ccc3O)[C@@H](C)CC[C@]12C
DU-145 [1]
  inhibition: Active
DU-145 [3]
  inhibition: Active
DU-145 [4]
  inhibition: Dose-dependent effect
DU-145 [5]
  inhibition: Active
DU-145 [6]
  inhibition: Active
DU-145 [7]
  inhibition at 10 µM: 43%

## C=C1CCC[C@H]2[C@](C)(CC3=C(O)C(=O)C=C(NCCc4ccccc4)C3=O)[C@@H](C)CC[C@@]12C
DU-145 [2]
  inhibition: inactive

## C=C1CCC[C@H]2[C@](C)(CC3=C(O)C(=O)C=C(OC)C3=O)[C@@H](C)CC[C@]12C
DU-145 [2]
  inhibition: inactive

## C=C1CCC[C@H]2[C@](C)(CC3=C(O)C(=O)C=C(NCC(C)C)C3=O)[C@@H](C)CC[C@]12C
DU-145 [2]
  inhibition: inactive

## C=C1CCC[C@H]2[C@](C)(Cc3cc(C(=O)OC)cc(O)c3O)[C@@H](C)CC[C@]12C
DU-145 [4]
  inhibition: Dose-dependent effect

## C=C1CCC[C@H]2[C@](C)(CC3=C(O)C(=O)C=C(NCC(C)C)C3=O)[C@@H](C)CC[C@@]12C
DU-145 [2]
  inhibition: inactive

Source: ChEMBL document CHEMBL3351592, “Marine spongian sesquiterpene phenols, dictyoceratin-C and smenospondiol, display hypoxia-selective growth inhibition against cancer cells” (2014)
